Converted amounts (≈) assume the structure as drawn. The source made the active and inactive calls. No cut-off for these calls is given here.
What was measured:
Staphylococcus aureus [1] = experiment: Anti-biofilm activity against Methicillin-resistant Staphylococcus aureus assessed as biofilm volume/area at 1XMIC measured after 48 hrs by crystal violet staining based phase contrast microscopy (reference value: 18.37 +/-1.14 um3/um2); type: functional
Staphylococcus aureus [2] = experiment: Anti-biofilm activity against Methicillin-resistant Staphylococcus aureus assessed as biofilm volume/area at 1/2XMIC measured after 48 hrs by crystal violet staining based phase contrast microscopy (reference value: 18.37 +/-1.14 um3/um2); type: functional
Enterobacter cloacae = experiment: Antibacterial activity against clinically isolated Enterobacter cloacae RBRJ017 assessed as inhibition of bacterial growth at 50 uM measured after 48 hrs by agar well diffusion method; type: functional; settings: read-out: IZ
Staphylococcus aureus [3] = experiment: Antibacterial activity against Methicillin-resistant Staphylococcus aureus infected in Galleria mellonella assessed as larva's survival rate at 5 to 10 mg/kg measured after 24 to 48 hrs; type: functional; settings: dose 5-10 mg/kg, time 24-48 hrs
Summary of the method: (§1)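 Galleria mellonella larvae (0.2–0.4 g, 10 per group) injected in the last proleg with MRSA at 5 × 10^8 ± 0.2 cells per larva, then given 2.5, 5 or 10 mg kg−1. Controls: untreated, PBS, and PBS + 2% DMSO vehicle. Held at 37 °C and checked every 12 h; larvae that were black and unresponsive counted dead. Bacterial burden by CFU at 0, 24 and 48 h.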

Klebsiella pneumoniae = experiment: Antibacterial activity against Klebsiella pneumoniae MTCC 109 assessed as inhibition of bacterial growth at 50 uM measured after 48 hrs by agar well diffusion method; type: functional; settings: read-out: IZ
Staphylococcus aureus [4] = experiment: Anti-biofilm activity against Methicillin-resistant Staphylococcus aureus assessed as reduction in biofilm formation at 1/2XMIC measured after 48 hrs by crystal violet staining based analysis; type: functional
Summary of the method: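 Non-adherent cells washed off with water, stained with 0.5% crystal violet 30 min at 25 °C, dye eluted with 95% ethanol, OD 545 nm. Reported as % reduction versus untreated control. Triplicate.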

Staphylococcus aureus [5] = experiment: Antibacterial activity against clinically isolated Staphylococcus aureus RBRJ010 assessed as inhibition of bacterial growth measured after 48 hrs by broth microdilution method; type: functional
[6] = test system: Staphylococcus epidermidis; experiment: Antibacterial activity against Staphylococcus epidermidis MTCC 435 assessed as inhibition of bacterial growth measured after 48 hrs by broth microdilution method; type: functional
Staphylococcus aureus [7] = experiment: Antibacterial activity against clinically isolated Staphylococcus aureus RBRJ010 assessed as inhibition of bacterial growth at 50 uM measured after 48 hrs by agar well diffusion method; type: functional; settings: read-out: IZ
Staphylococcus aureus [8] = experiment: Anti-biofilm activity against Methicillin-resistant Staphylococcus aureus assessed as mean thickness of biofilm at 2XMIC measured after 48 hrs by crystal violet staining based phase contrast microscopy (reference value: 15.03+/-1.63 um); type: functional
[9] = test system: Staphylococcus epidermidis; experiment: Antibacterial activity against Staphylococcus epidermidis MTCC 435 assessed as inhibition of bacterial growth at 50 uM measured after 48 hrs by agar well diffusion method; type: functional; settings: read-out: IZ
Staphylococcus aureus [10] = experiment: Bactericidal activity against Methicillin-resistant Staphylococcus aureus ATCC 33591 assessed as inhibition of bacterial growth measured after 48 hrs by agar plate method; type: functional
Summary of the method: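 MBC: aliquots from microdilution wells without colour change subcultured on drug-free Mueller Hinton agar, 48 h at 37 °C aerobically. MBC is the lowest concentration with no visible growth. Triplicate.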

Staphylococcus aureus [11] = experiment: Antibacterial activity against clinically isolated Methicillin-resistant Staphylococcus aureus assessed as inhibition of bacterial growth at 50 uM measured after 48 hrs by agar well diffusion method; type: functional; settings: read-out: IZ
Staphylococcus aureus [12] = experiment: Anti-biofilm activity against Methicillin-resistant Staphylococcus aureus assessed as biofilm substrate coverage at 1/2XMIC measured after 48 hrs by crystal violet staining based phase contrast microscopy (reference value: 81.43+/-3.57%); type: functional
Staphylococcus aureus [13] = experiment: Bacteriostatic activity against Methicillin-resistant Staphylococcus aureus assessed as reduction in colony formation units at 1/2XMIC measured after 48 hrs by time-kill assay; type: functional, organism-based
Summary of the method: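 Samples taken at 1, 2, 4, 8, 12, 24 and 48 h, diluted in 0.9% saline and plated on Mueller Hinton agar (48 h, 37 °C). CFU counted and log10 CFU mL−1 plotted against time. Triplicate.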

Staphylococcus aureus [14] = experiment: Anti-biofilm activity against Methicillin-resistant Staphylococcus aureus assessed as cell leakage and irregular surface at 1 to 2X MIC measured after 48 hrs by scanning electron microscopy; type: functional, organism-based
Staphylococcus aureus [15] = experiment: Bactericidal activity against clinically isolated Methicillin-resistant Staphylococcus aureus assessed as inhibition of bacterial growth measured after 48 hrs by agar plate method; type: functional
Staphylococcus aureus [16] = experiment: Antibacterial activity against Methicillin-resistant Staphylococcus aureus infected in Galleria mellonella assessed as larva's survial rate at 2.5 mg/kg measured after 24 to 48 hrs; type: functional; settings: time 24-48 hrs; summary of the method: as §1
Acinetobacter baumannii = experiment: Antibacterial activity against clinically isolated Acinetobacter baumannii RBRJ027 assessed as inhibition of bacterial growth at 50 uM measured after 48 hrs by agar well diffusion method; type: functional; settings: read-out: IZ
Staphylococcus aureus [17] = experiment: Antibacterial activity against Staphylococcus aureus MTCC 740 assessed as inhibition of bacterial growth measured after 48 hrs by broth microdilution method; type: functional
Escherichia coli [18] = experiment: Antibacterial activity against clinically isolated Escherichia coli RBRJ013 assessed as inhibition of bacterial growth at 50 uM measured after 48 hrs by agar well diffusion method; type: functional; settings: read-out: IZ
[19] = Toxicity against Galleria mellonella assessed as visible injury at 20 mg/kg measured every 12 hrs for 120 hrs; type: organism-based; settings: in vivo
Summary of the method: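 Uninfected Galleria mellonella larvae (0.2–0.4 g, ten per group) given 20 mg kg−1 compound, alongside untreated, PBS and PBS + 2% DMSO vehicle controls; held at 37 °C and checked every 12 h for 120 h. Larvae that turned black and gave no response to stimulus counted dead; percentage survival recorded.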

Staphylococcus aureus [20] = experiment: Antibacterial activity against clinically isolated Methicillin-resistant Staphylococcus aureus assessed as inhibition of bacterial growth measured after 48 hrs by broth microdilution method; type: functional
Staphylococcus aureus [21] = experiment: Disruption of biofilms against 48 hrs preformed Methicillin-resistant Staphylococcus aureus assessed as eradication of biofilms measured after 24 hrs by crystal violet staining method; type: functional
Summary of the method: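 MRSA (1 × 10^5 CFU mL−1, diluted 1:100) grown 48 h at 37 °C in tryptone soy broth with 3% glucose. […] Saline wash, 95% ethanol fixation 30 min, 0.1% crystal violet 30 min at 25 °C, elution with 95% ethanol, OD 545 nm. MBEC determined. Triplicate.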

Staphylococcus aureus [22] = experiment: Anti-biofilm activity against Methicillin-resistant Staphylococcus aureus assessed as interruption in well organized and aggregated biofilm at 1/2 to 2X MIC measured after 48 hrs by scanning electron microscopy; type: functional, organism-based
Escherichia coli [23] = experiment: Antibacterial activity against Escherichia coli MTCC 119 assessed as inhibition of bacterial growth at 50 uM measured after 48 hrs by agar well diffusion method; type: functional; settings: read-out: IZ
Escherichia coli [24] = experiment: Antibacterial activity against clinically isolated Escherichia coli RBRJ005 assessed as inhibition of bacterial growth at 50 uM measured after 48 hrs by agar well diffusion method; type: functional; settings: read-out: IZ
Staphylococcus aureus [25] = experiment: Anti-biofilm activity against Methicillin-resistant Staphylococcus aureus assessed as biofilm volume/area at 2XMIC measured after 48 hrs by crystal violet staining based phase contrast microscopy (reference value: 18.37 +/-1.14 um3/um2); type: functional
Staphylococcus aureus [26] = experiment: Anti-biofilm activity against Methicillin-resistant Staphylococcus aureus assessed as mean thickness of biofilm at 1XMIC measured after 48 hrs by crystal violet staining based phase contrast microscopy (reference value: 15.03+/-1.63 um); type: functional

Structure (SMILES): Cc1ccc(C(C)C)c(OCc2cn(CCCN3C(=O)C(=O)c4ccccc43)nn2)c1
- Activity (Staphylococcus aureus [1]): 1.57 um3/um2
- Activity (Staphylococcus aureus [2]): 3.48 um3/um2
- zone of inhibition at 50 µM (Enterobacter cloacae): 19.2 mm
- Activity (Staphylococcus aureus [3]): 90%
- zone of inhibition at 50 µM (Klebsiella pneumoniae): 21.4 mm
- inhibition (INH) (Staphylococcus aureus [4]): 78.43%
- MIC (Staphylococcus aureus [5]): 1.9 µM (≈ 0.795 µg/mL)
- MIC [6]: 3.9 µM (≈ 1.63 µg/mL)
- zone of inhibition at 50 µM (Staphylococcus aureus [7]): 27.1 mm
- Activity (Staphylococcus aureus [8]): 0.16 um
- zone of inhibition at 50 µM [9]: 25.5 mm
- MBC (Staphylococcus aureus [10]): 7.8 µM (≈ 3.26 µg/mL)
- zone of inhibition at 50 µM (Staphylococcus aureus [11]): 28.8 mm
- Activity (Staphylococcus aureus [12]): 19.12%
- Activity (Staphylococcus aureus [13]): Active
- Activity (Staphylococcus aureus [14]): Active
- MBC (Staphylococcus aureus [15]): 3.9 µM (≈ 1.63 µg/mL)
- Activity (Staphylococcus aureus [16]): 80%
- zone of inhibition at 50 µM (Acinetobacter baumannii): 18.3 mm
- MIC (Staphylococcus aureus [17]): 1.9 µM (≈ 0.795 µg/mL)
- zone of inhibition at 50 µM (Escherichia coli [18]): 20.3 mm
- Activity [19]: Non-Toxic
- MIC (Staphylococcus aureus [20]): 1.9 µM (≈ 0.795 µg/mL)
- MBEC (Staphylococcus aureus [21]): 7.8 µM
- Activity (Staphylococcus aureus [22]): Active
- zone of inhibition at 50 µM (Escherichia coli [23]): 22.1 mm
- zone of inhibition at 50 µM (Escherichia coli [24]): 19.3 mm
- Activity (Staphylococcus aureus [25]): 0.69 um3/um2
- Activity (Staphylococcus aureus [26]): 1.11 um

From ChEMBL document CHEMBL5357047, “The development of thymol-isatin hybrids as broad-spectrum antibacterial agents with potent anti-MRSA activity” (RSC Med Chem, 2024)
